Measured values reported in paper PMC9290503 (British Journal of Clinical Pharmacology, 2021).

Legend:
[1] = Study 1003 MRD cohorts urine pharmacokinetics; format: in vivo, human; conditions: for Aet, mean (CV%) / CLR, mean (CV%) / fe,t, mean (CV%): urine, non‐Japanese
Summary of the method: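 Urine was collected pre-dose and over 0–6, 6–12 and 12–24 h on Days 1 and 10 of once-daily oral dosing. Free base was measured by validated UPLC–MS/MS after protein precipitation (calibration 1–2000 ng mL−1; LLOQ 1 ng mL−1). Noncompartmental analysis used nominal intervals; values below LLOQ were treated as zero.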

[2] = Study 1003 CSF pharmacokinetics at steady state; format: in vivo, human; conditions: 60 mg q.d.
[3] = Safety and tolerability, Study 1001; format: in vivo, human
Summary of the method: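 Double-blind, placebo-controlled single oral doses (5–60 mg) in healthy adults aged 18–55, given after at least 10 h fasting, with sentinel dosing in the first cohort. Monitored AEs, physical and neurological exams, vital signs, flagged clinical labs and 12-lead ECG. TEAEs counted from first dose to 30 days after. Semen analysis and serum FSH, LH, testosterone and inhibin B were taken at baseline and one or two spermatogenic cycles post-dose. Follow-up to day 60 (±2).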

[4] = Safety and tolerability, Study 1003; format: in vivo, human
Summary of the method: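 Healthy women received placebo or test compound once daily for 10 days (20–160 mg, double-blind), including one 20 mg cohort of four Japanese women. Monitored AEs, physical and neurological exams, vital signs, flagged clinical labs, pregnancy and 12-lead ECG. TEAEs counted from first dose to 30 days after the last dose. Follow-up to day 70 (±2).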

[5] = test system: mouse model of Kabuki syndrome; conditions: ref [7], cited from earlier work
[6] = test system: rodent models of neurodevelopmental disorder; conditions: two rodent models of neurodevelopmental disorder; ref [8]; cited from earlier work
[7] = preliminary toxicology studies in animals; no reference given; cited from earlier work
human LSD1 = conditions: targets the catalytic FAD in the LSD1 active site; no reference given; cited from earlier work
[8] = after multiple dosing (20–160 mg)
[9] = 20 mg q.d. 10 days, Japanese (n = 3)
[10] = 20 mg q.d. 10 days, non‐Japanese (n = 6)
[11] = 60 mg q.d. 10 days, non‐Japanese (n = 6)
[12] = 160 mg q.d. 10 days, non‐Japanese (n = 3)
[13] = MRD, TAK‐418 all participants (n = 18)

Cl.O=C(NC1CCOCC1)c1csc([C@@H]2C[C@H]2NCC2CC2)c1 [TAK‐418]
renal clearance [1, 8]: 5.12 to 7.81 L/h | renal excretion [1, 8]: 15.45–20.06% | Aet, mean (CV%) ([1]; 20 mg q.d., Day 1): 2.858 (25.1) mg | CLR, mean (CV%) ([1]; 20 mg q.d., Day 1): 5.813 (16.4) L h^−1 | fe,t, mean (CV%) ([1]; 20 mg q.d., Day 1): 14.283 (25.1) % | Aet, mean (CV%) ([1]; 20 mg q.d., Day 10): 3.090 (28.4) mg | CLR, mean (CV%) ([1]; 20 mg q.d., Day 10): 5.120 (38.2) L h^−1 | fe,t, mean (CV%) ([1]; 20 mg q.d., Day 10): 15.453 (28.4) % | Aet, mean (CV%) ([1]; 60 mg q.d., Day 1): 11.423 (28.4) mg | CLR, mean (CV%) ([1]; 60 mg q.d., Day 1): 8.365 (41.5) L h^−1 | fe,t, mean (CV%) ([1]; 60 mg q.d., Day 1): 19.050 (28.4) % | Aet, mean (CV%) ([1]; 60 mg q.d., Day 10): 11.087 (31.1) mg | CLR, mean (CV%) ([1]; 60 mg q.d., Day 10): 6.740 (25.1) L h^−1 | fe,t, mean (CV%) ([1]; 60 mg q.d., Day 10): 18.475 (31.1) % | Aet, mean (CV%) ([1]; 160 mg q.d., Day 1): 28.500 (11.0) mg | CLR, mean (CV%) ([1]; 160 mg q.d., Day 1): 7.583 (4.9) L h^−1 | fe,t, mean (CV%) ([1]; 160 mg q.d., Day 1): 17.800 (11.0) % | Aet, mean (CV%) ([1]; 160 mg q.d., Day 10): 32.067 (37.3) mg | CLR, mean (CV%) ([1]; 160 mg q.d., Day 10): 7.807 (32.7) L h^−1 | fe,t, mean (CV%) ([1]; 160 mg q.d., Day 10): 20.060 (37.2) % | mean C max in CSF ([2]; Day 10, CV% 24.7): 85.20 ng mL^ −1 | mean AUC0–24 in CSF ([2]; Day 10, CV% 26.5): 611.0 ng·h/mL | semen parameters or serum hormone levels ([3]; 23 male participants): no clinically relevant changes | laboratory test results, vital signs or electrocardiogram readings ([3]; Study 1001): No clinically significant changes | nausea, most common TAK‐418‐related TEAE ([3]; Study 1001): reported in one participant administered TAK‐418 15 mg and another administered TAK‐418 40 mg | serious AEs, suicidal ideation/behaviour, deaths ([3]; Study 1001): no serious AEs (SAEs), suicidal ideation/behaviour or deaths were reported | testicular pain ([3]; one at 15 mg (unrelated), one at 40 mg (study‐drug related)): two men given TAK‐418 reported testicular pain | participants reporting TEAEs ([3]; single dose 5–60 mg while fasting, 13 participants): 43% | severity of TEAEs ([3]; single dose up to 60 mg): mild | upper respiratory tract infection (most common TEAE) ([3]; single dose, n = 3): 10% | Participants with any TEAE [4, 9]: 1 (33.3) Number (%) of participants | TEAE Arthropod bite [4, 9]: 0 Number (%) of participants | TEAE Constipation [4, 9]: 0 Number (%) of participants | TEAE Decreased appetite [4, 9]: 0 Number (%) of participants | TEAE Diarrhoea [4, 9]: 0 Number (%) of participants | TEAE Dizziness [4, 9]: 0 Number (%) of participants | TEAE Dry mouth [4, 9]: 0 Number (%) of participants | TEAE Headache [4, 9]: 0 Number (%) of participants | TEAE Myalgia [4, 9]: 0 Number (%) of participants | TEAE Nausea [4, 9]: 0 Number (%) of participants | TEAE Somnolence [4, 9]: 0 Number (%) of participants | TEAE Vomiting [4, 9]: 0 Number (%) of participants | Participants with any TEAE [4, 10]: 5 (83.3) Number (%) of participants | TEAE Arthropod bite [4, 10]: 1 (16.7) Number (%) of participants | TEAE Constipation [4, 10]: 0 Number (%) of participants | TEAE Decreased appetite [4, 10]: 2 (33.3) Number (%) of participants | TEAE Diarrhoea [4, 10]: 0 Number (%) of participants | TEAE Dizziness [4, 10]: 1 (16.7) Number (%) of participants | TEAE Dry mouth [4, 10]: 0 Number (%) of participants | TEAE Headache [4, 10]: 4 (66.7) Number (%) of participants | TEAE Myalgia [4, 10]: 0 Number (%) of participants | TEAE Nausea [4, 10]: 0 Number (%) of participants | TEAE Somnolence [4, 10]: 2 (33.3) Number (%) of participants | TEAE Vomiting [4, 10]: 0 Number (%) of participants | Participants with any TEAE [4, 11]: 6 (100.0) Number (%) of participants | TEAE Arthropod bite [4, 11]: 1 (16.7) Number (%) of participants | TEAE Decreased appetite [4, 11]: 1 (16.7) Number (%) of participants | TEAE Diarrhoea [4, 11]: 1 (16.7) Number (%) of participants | TEAE Dizziness [4, 11]: 1 (16.7) Number (%) of participants | TEAE Dry mouth [4, 11]: 1 (16.7) Number (%) of participants | TEAE Headache [4, 11]: 5 (83.3) Number (%) of participants | TEAE Myalgia [4, 11]: 2 (33.3) Number (%) of participants | TEAE Nausea [4, 11]: 4 (66.7) Number (%) of participants | TEAE Somnolence [4, 11]: 1 (16.7) Number (%) of participants | TEAE Vomiting [4, 11]: 3 (50.0) Number (%) of participants | Participants with any TEAE [4, 12]: 3 (100.0) Number (%) of participants | TEAE Arthropod bite [4, 12]: 0 Number (%) of participants | TEAE Constipation [4, 12]: 0 Number (%) of participants | TEAE Decreased appetite [4, 12]: 0 Number (%) of participants | TEAE Diarrhoea [4, 12]: 2 (66.7) Number (%) of participants | TEAE Dizziness [4, 12]: 0 Number (%) of participants | TEAE Dry mouth [4, 12]: 2 (66.7) Number (%) of participants | TEAE Headache [4, 12]: 0 Number (%) of participants | TEAE Myalgia [4, 12]: 0 Number (%) of participants | TEAE Nausea [4, 12]: 0 Number (%) of participants | TEAE Somnolence [4, 12]: 0 Number (%) of participants | TEAE Vomiting [4, 12]: 0 Number (%) of participants | laboratory test parameters ([4]; MRD cohorts): No notably abnormal laboratory test parameters | participants experiencing TEAEs ([4]; MRD cohorts (20, 60 or 160 mg q.d.), 15 participants): 83% | treatment‐related headache ([4]; MRD cohorts, five individuals): 28% | participants with moderate TEAEs ([4]; MRD cohorts, five participants): 28% | decreased appetite ([4]; MRD cohorts, n = 3): 17% | diarrhoea ([4]; MRD cohorts, n = 3): 17% | dry mouth ([4]; MRD cohorts, n = 3): 17% | somnolence ([4]; MRD cohorts, n = 3): 17% | vomiting ([4]; MRD cohorts, n = 3): 17% | nausea ([4]; MRD cohorts, n = 4): 22% | headache ([4]; MRD cohorts, n = 9): 50% | participants with mild TEAEs ([4]; MRD cohorts, nine participants): 50% | participants with severe TEAEs ([4]; MRD cohorts, one participant (headache, 60 mg)): 6% | treatment‐related dry mouth ([4]; MRD cohorts, three individuals): 17% | participants with treatment‐related TEAEs ([4]; MRD cohorts, twelve participants, all mild): 67% | Participants with any TEAE [4, 13]: 15 (83.3) Number (%) of participants | TEAE Arthropod bite [4, 13]: 2 (11.1) Number (%) of participants | TEAE Constipation [4, 13]: 2 (11.1) Number (%) of participants | TEAE Decreased appetite [4, 13]: 3 (16.7) Number (%) of participants | TEAE Diarrhoea [4, 13]: 3 (16.7) Number (%) of participants | TEAE Dizziness [4, 13]: 2 (11.1) Number (%) of participants | TEAE Dry mouth [4, 13]: 3 (16.7) Number (%) of participants | TEAE Headache [4, 13]: 9 (50.0) Number (%) of participants | TEAE Myalgia [4, 13]: 2 (11.1) Number (%) of participants | TEAE Nausea [4, 13]: 4 (22.2) Number (%) of participants | TEAE Somnolence [4, 13]: 3 (16.7) Number (%) of participants | TEAE Vomiting [4, 13]: 3 (16.7) Number (%) of participants | treatment‐related TEAEs ([4]; SRD 120/160 mg cohort): Two participants had TEAEs considered to be related to treatment, which were mild in intensity | dizziness ([4]; SRD 120/160 mg cohort, n = 2): 25% | headache ([4]; SRD 120/160 mg cohort, n = 2): 25% | participants with moderate TEAEs ([4]; SRD 120/160 mg cohort, one person): 13% | participants with mild TEAEs ([4]; SRD 120/160 mg cohort, three women): 38% | gamma glutamyl transferase level reached ([4]; SRD cohort, 160 mg, Day 30, one participant (13%), more than three times the upper limit of normal): 315 U/L | SAEs, suicidal ideation/behaviour, deaths ([4]; Study 1003): no SAEs, suicidal ideation/behaviour or deaths were reported | thrombocytopenia AEs ([4]; current study): no thrombocytopenia AEs were observed | tolerability ([4]; daily dosing up to 160 mg): well tolerated | Japanese participants experiencing TEAEs ([4]; with TAK‐418 20 mg): 33.3% | non‐Japanese participants experiencing TEAEs ([4]; with TAK‐418 20 mg): 83% | visuospatial learning and memory defects ([5]; after 2 weeks of treatment, compared with vehicle control): visuospatial learning and memory defects were rescued | H3K4 histone modification defects ([5]; mouse model of Kabuki syndrome): rescued H3K4 histone modification defects | adult neurogenesis in the hippocampus ([5]; mouse model of Kabuki syndrome): dose‐dependently normalized adult neurogenesis in the hippocampus | autism symptoms [6]: improved autism symptoms | toxicology findings [7]: testicular findings in a single species | inhibition of LSD1 activity (human LSD1): irreversibly inhibits the activity of human LSD1
